Test results as given in ChEMBL document CHEMBL5661979, “Pharmacological inhibition of BMK1 suppresses tumor growth through promyelocytic leukemia protein” (Cancer Cell, 2010).

What was measured:
[1] = target: T1, Serine/threonine-protein kinase TAO2 (Homo sapiens) (UniProt Q9UL54); assay: Inhibition of TAO2 in human HeLa cells lysate at 10 uM pre incubated for 15 mins followed by ATP acyl phosphate probe addition and measured after 10 mins by LC-MS/MS analysis relative to control; format: subcellular; settings: time 25.0 min
T1 sequence (whole entry): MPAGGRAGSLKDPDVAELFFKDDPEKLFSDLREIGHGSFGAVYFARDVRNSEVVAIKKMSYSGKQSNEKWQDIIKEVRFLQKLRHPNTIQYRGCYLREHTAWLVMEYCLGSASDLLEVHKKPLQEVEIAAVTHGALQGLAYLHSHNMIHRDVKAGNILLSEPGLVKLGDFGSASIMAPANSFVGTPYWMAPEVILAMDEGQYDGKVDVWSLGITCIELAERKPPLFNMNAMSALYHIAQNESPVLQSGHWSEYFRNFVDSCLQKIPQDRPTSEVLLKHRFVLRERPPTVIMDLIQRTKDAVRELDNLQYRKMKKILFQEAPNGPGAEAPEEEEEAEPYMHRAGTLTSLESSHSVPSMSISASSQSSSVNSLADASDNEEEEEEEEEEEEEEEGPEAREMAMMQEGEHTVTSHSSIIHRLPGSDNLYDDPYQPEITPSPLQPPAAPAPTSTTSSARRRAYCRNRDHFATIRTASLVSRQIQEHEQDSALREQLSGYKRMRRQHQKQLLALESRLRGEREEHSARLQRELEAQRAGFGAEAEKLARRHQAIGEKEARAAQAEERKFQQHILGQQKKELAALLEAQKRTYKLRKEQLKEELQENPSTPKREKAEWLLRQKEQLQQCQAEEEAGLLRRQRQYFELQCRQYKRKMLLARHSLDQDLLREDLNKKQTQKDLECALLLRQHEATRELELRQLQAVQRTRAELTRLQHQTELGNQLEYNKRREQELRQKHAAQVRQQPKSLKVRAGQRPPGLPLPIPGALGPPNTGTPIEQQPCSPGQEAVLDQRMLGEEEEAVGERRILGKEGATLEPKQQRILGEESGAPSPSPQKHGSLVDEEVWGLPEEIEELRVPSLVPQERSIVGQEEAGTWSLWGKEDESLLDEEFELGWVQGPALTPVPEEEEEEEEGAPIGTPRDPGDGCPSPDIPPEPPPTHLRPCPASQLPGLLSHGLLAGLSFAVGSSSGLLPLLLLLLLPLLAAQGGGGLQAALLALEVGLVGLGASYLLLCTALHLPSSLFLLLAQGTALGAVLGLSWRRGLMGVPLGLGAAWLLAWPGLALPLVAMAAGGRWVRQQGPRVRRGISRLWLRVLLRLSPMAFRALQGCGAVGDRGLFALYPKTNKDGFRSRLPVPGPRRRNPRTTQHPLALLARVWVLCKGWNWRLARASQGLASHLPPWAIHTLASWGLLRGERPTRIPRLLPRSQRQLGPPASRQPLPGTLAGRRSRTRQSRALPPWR

[2] = target: Calcium/calmodulin-dependent protein kinase type II subunit delta (Homo sapiens, UniProt Q13557); assay: Inhibition of CAMK2d in human HeLa cells lysate pre incubated for 15 mins followed by ATP acyl phosphate probe addition and measured after 10 mins by LC-MS/MS analysis; format: subcellular
Calcium/calmodulin-dependent protein kinase type II subunit delta, sequence (Q13557 whole entry, the tested form may be a part): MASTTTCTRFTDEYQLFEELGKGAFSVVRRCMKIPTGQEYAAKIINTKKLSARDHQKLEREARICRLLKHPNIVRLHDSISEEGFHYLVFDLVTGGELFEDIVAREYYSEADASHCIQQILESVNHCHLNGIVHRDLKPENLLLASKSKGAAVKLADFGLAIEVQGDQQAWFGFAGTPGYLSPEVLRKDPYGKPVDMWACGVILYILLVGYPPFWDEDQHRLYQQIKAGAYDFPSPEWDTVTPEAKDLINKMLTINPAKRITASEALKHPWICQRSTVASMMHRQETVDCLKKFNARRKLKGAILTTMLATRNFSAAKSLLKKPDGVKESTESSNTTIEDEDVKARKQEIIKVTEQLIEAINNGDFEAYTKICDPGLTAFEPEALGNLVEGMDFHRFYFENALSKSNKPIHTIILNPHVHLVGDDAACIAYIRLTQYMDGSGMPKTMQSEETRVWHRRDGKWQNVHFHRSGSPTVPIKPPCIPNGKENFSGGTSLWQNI
Outline: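 KiNativ-type profiling in HeLa lysate (5 mg/mL total protein). Lysate preincubated 15 min with inhibitor at 50, 10, 2, 0.8 or 0 μM, then ATP or ADP acylphosphate probe added (5 μM final) for 10 min. Reaction stopped with urea and analysed by targeted MS, using up to four fragment ions per kinase peptide-probe conjugate. % inhibition calculated against untreated lysate. Duplicate reactions.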

[3] = Toxicity in C57Bl/6 mouse assessed as body weight at 50 mg/kg, ip for 14 days (reference value: 0.2 to 0.208 kg); format: organism-based; settings: in vivo, 336 h, time 14 day
[4] = target: T2, Serine/threonine-protein kinase Sgk3 (Homo sapiens, UniProt Q96BR1); assay: Inhibition of SGK3 in human HeLa cells lysate pre incubated for 15 mins followed by ADP acyl phosphate probe addition and measured after 10 mins by LC-MS/MS analysis; format: subcellular
T2 sequence (Q96BR1 whole entry): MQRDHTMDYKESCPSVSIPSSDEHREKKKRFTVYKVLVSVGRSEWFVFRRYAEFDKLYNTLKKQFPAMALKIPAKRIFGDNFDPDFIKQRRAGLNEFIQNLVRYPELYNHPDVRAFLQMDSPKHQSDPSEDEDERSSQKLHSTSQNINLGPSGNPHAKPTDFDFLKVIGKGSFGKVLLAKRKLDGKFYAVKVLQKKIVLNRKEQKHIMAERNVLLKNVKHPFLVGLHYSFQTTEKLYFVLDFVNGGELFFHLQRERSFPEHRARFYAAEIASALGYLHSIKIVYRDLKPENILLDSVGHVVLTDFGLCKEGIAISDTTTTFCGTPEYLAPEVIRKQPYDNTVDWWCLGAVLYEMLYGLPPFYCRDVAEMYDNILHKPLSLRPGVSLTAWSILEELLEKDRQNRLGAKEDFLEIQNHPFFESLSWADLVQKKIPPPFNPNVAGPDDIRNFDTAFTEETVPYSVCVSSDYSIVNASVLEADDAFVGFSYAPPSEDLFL

[5] = target: T3, Phosphatidylinositol 5-phosphate 4-kinase type-2 alpha (Homo sapiens) (UniProt P48426); assay: Inhibition of PIP5K2A LIP1 site in human HeLa cells lysate at 50 uM pre incubated for 15 mins followed by ADP acyl phosphate probe addition and measured after 10 mins by LC-MS/MS analysis relative to control; format: subcellular; settings: time 25.0 min
T3 sequence (whole entry): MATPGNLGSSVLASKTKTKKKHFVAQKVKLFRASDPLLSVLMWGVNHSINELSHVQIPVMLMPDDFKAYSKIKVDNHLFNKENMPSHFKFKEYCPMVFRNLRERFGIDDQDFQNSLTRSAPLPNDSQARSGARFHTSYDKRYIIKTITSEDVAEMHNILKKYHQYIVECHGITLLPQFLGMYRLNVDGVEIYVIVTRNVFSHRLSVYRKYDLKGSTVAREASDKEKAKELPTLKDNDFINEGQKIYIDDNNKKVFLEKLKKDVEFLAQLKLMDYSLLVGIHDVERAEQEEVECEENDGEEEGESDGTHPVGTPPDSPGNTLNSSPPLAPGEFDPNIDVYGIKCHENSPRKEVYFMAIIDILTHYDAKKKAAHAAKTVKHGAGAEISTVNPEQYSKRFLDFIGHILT

## CCOc1cc(N2CCC(O)CC2)ccc1Nc1ncc2c(n1)N(C)c1ccccc1C(=O)N2C
[1]
  inhibition: 3.3%
[2]
  IC50: > 50 µM
[3]
  Activity: 0.02 kg
[4]
  IC50: > 50 µM
[5]
  inhibition: 16.2%
